Assay [1] deals with Hypothalamus. Nature of the assay: Effect on neurosteroid biosynthesis assessed as conversion of [3H]pregnenolone to 17-Hydroxypregnenolone in frog hyphalamic explats at 1 uM after 2 hrs relative to control. It is filed as functional, Pelophylax lessonae. The method in brief: (§1)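 Frog hypothalamic explants, preincubated 15 min in HEPES/bicarbonate Ringer's (glucose, BSA, 95% O2/5% CO2, pH 7.4), then incubated 2 h at 24 °C with 10^-6 M [3H]pregnenolone in 4% propylene glycol, with or without peptide. Reaction stopped with trichloroacetic acid; steroids extracted in dichloromethane and resolved by RP-HPLC radioactivity profiles. Values are % of steroid formed without peptide, mean ± SEM of independent experiments.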

The test system of assay [2] is Hypothalamus. Nature of the assay: Effect on neurosteroid biosynthesis assessed as conversion of [3H]pregnenolone to progesterone in frog hyphalamic explats at 1 uM after 2 hrs relative control. The assay is classed as functional, Pelophylax lessonae. The method in brief:
as §1

Assay [3] relates to Hypothalamus. The experiment in a line: Effect on neurosteroid biosynthesis assessed as conversion of [3H]pregnenolone to 17-Hydroxypregnenolone in frog hyphalamic explats at 10 uM after 2 hrs relative to control. The assay is classed as functional, Pelophylax lessonae. The method, boiled down: as §1
For assay [4], the system named is Hypothalamus. Nature of the assay: Effect on neurosteroid biosynthesis assessed as conversion of [3H]pregnenolone to progesterone in frog hyphalamic explats at 10 uM after 2 hrs relative control. The assay is classed as functional, Pelophylax lessonae. The method in brief: as §1
Assay [5] concerns Hypothalamus. Nature of the assay: Effect on neurosteroid biosynthesis in frog hyphalamic explats at 1 uM after 2 hrs in presence of CBR antagonist flumazenil. The assay is classed as functional, tissue-based. As to conditions: Pelophylax lessonae. The method, boiled down: as §1

Active and inactive are the calls of the source. The calls are words filed in the database; no cut-off is given here.

`CC(C)C[C@@H]1NC(=O)CNC(=O)[C@@H]2CCCN2C(=O)[C@H](CCCNC(=N)N)NC(=O)[C@H](CCCCN)NC(=O)[C@H](CC(C)C)NC(=O)[C@H](CC(=O)O)NC(=O)[C@H](CC(C)C)NC1=O`: the Activity came out at 246.9% in the assay on Hypothalamus [1] and 271.9% with Hypothalamus [2].
Turning to `CC(C)C[C@@H]1NC(=O)CNC(=O)[C@@H]2CCCN2C(=O)[C@H](CCCNC(=N)N)NC(=O)[C@H](CCCCN)NC(=O)[C@H](CC(C)C)NC(=O)[C@H](CC(=O)O)NC(=O)[C@@H](CC(C)C)NC1=O`, the results for the Activity in the assay with Hypothalamus [3] and with Hypothalamus [4] were 99.9% and 99.7%, respectively.
Regarding `CC(C)C[C@@H]1NC(=O)CNC(=O)[C@H]2CCCN2C(=O)[C@H](CCCNC(=N)N)NC(=O)[C@H](CCCCN)NC(=O)[C@H](CC(C)C)NC(=O)[C@H](CC(=O)O)NC(=O)[C@@H](CC(C)C)NC1=O`, the result in the assay with Hypothalamus [5] was inactive.
For H-APGLLDLK-OH [APGLLDLK], the results for the Activity with Hypothalamus [1] and in the assay with Hypothalamus [2] were 402.7% and 276.5%, respectively.
In the case of H-GLLDL-OH, the figures for the Activity with Hypothalamus [1] and in the assay with Hypothalamus [2] were 98.9% and 116.5%, respectively.
As to H-GLLDLK-OH, the Activity in the assay on Hypothalamus [1] stood at 366.6%; in the assay with Hypothalamus [2], 266.6%.
For the molecule H-LLDLK-OH, the Activity with Hypothalamus [1] worked out at 103.6%; with Hypothalamus [2], 103.8%.
As for H-PGLLD-OH, the values for the Activity in the assay on Hypothalamus [1] and in the assay with Hypothalamus [2] were 101.3% and 101.4%, respectively.
On the same counts, the results for H-PGLLDL-OH are 117.5% and 137%.
Regarding H-PGLLDLK-OH [PGLLDLK], the Activity in the assay with Hypothalamus [1] was 400.2%; with Hypothalamus [2] it was 282.1%.
As for “H-QATVGDVNTDRPGLLDLK-OH [QATVGDVNTDRPGLLDLK]”, the Activity with Hypothalamus [1] amounted to 465.3%; in the assay with Hypothalamus [2], 382.7%.
On to H-RAGLLDLK-OH, for which the Activity in the assay with Hypothalamus [1] is on record as 405%; in the assay with Hypothalamus [2], 265.2%.
With H-RPALLDLK-OH, the Activity in the assay with Hypothalamus [1] is on record as 126%; with Hypothalamus [2], 99%.
With H-RPGALDLK-OH, the values for the Activity in the assay on Hypothalamus [1] and in the assay on Hypothalamus [2] were 97.1% and 104.7%, respectively.
Turning to H-RPGLADLK-OH, the figures for the Activity in the assay on Hypothalamus [1] and in the assay with Hypothalamus [2] were 92.8% and 108.5%, respectively.
With H-RPGLL-OH, the results for the Activity in the assay with Hypothalamus [1] and in the assay with Hypothalamus [2] were 97.1% and 99.6%, respectively.
Take H-RPGLLALK-OH: the Activity is reported as 103.6% in the assay on Hypothalamus [1] and 100.4% in the assay with Hypothalamus [2].
Take H-RPGLLD-OH: the Activity in the assay on Hypothalamus [1] is on record as 98.2%; in the assay with Hypothalamus [2], 98.6%.
For H-RPGLLDAK-OH, the Activity in the assay with Hypothalamus [1] came out at 99.5%; in the assay on Hypothalamus [2], 103.2%.
For H-RPGLLDL-OH, the Activity in the assay with Hypothalamus [1] is reported as 131.5%; in the assay with Hypothalamus [2] it was 136.6%.
For H-RPGLLDLA-OH, the Activity worked out at 126% with Hypothalamus [1] and 137% with Hypothalamus [2].
Consider H-RPGLLDLK-OH, for which the Activity is reported as 410.5% with Hypothalamus [1] and 281.7% in the assay with Hypothalamus [2]. Also, in the assay on Hypothalamus [5], the result was inactive.

The values are drawn from ChEMBL document CHEMBL1145397, “Structure-activity relationships of a series of analogs of the endozepine octadecaneuropeptide (ODN(11)(-)(18)) on neurosteroid biosynthesis by hypothalamic explants” (2007).
